In ChEMBL document CHEMBL4819114, “Discovery of a potent and selective Axl inhibitor in preclinical model” (Bioorg Med Chem, 2021):
Values after ≈ are worked out from the molar mass of the structure shown. Active and inactive are the calls of the source. The rule behind the calls is not given here.

What was measured:
[1] = Kinetic solubility of compound in PBS buffer at pH 7 incubated for 15 mins by HPLC-UV analysis
[2] = Metabolic stability in mouse liver microsomes assessed as residual ratio measured after 30 mins in presence of NADPH by LC-MS/MS analysis relative to absence of NADPH; type: ADME, Microsome; details: read-out: Stabilty
Procedure, shortened: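 Incubation with mouse liver microsomes (0.5 mg/mL), 30 min at 37 °C, in 0.1 M potassium phosphate pH 7.4, 0.1 mM EDTA, 6 mM MgCl2 and an NADPH-generating system (β-NADP+, glucose-6-phosphate, G6P dehydrogenase). Quenched with acetonitrile/methanol (7:3) containing propranolol internal standard, then LC-MS/MS. Residual ratio with NADPH taken relative to without NADPH.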

[3] = target: Tyrosine-protein kinase Lck (Homo sapiens) (UniProt P06239); assay: Inhibition of LCK (unknown origin)
Tyrosine-protein kinase Lck (Homo sapiens), sequence (P06239 2-509 limits assumed): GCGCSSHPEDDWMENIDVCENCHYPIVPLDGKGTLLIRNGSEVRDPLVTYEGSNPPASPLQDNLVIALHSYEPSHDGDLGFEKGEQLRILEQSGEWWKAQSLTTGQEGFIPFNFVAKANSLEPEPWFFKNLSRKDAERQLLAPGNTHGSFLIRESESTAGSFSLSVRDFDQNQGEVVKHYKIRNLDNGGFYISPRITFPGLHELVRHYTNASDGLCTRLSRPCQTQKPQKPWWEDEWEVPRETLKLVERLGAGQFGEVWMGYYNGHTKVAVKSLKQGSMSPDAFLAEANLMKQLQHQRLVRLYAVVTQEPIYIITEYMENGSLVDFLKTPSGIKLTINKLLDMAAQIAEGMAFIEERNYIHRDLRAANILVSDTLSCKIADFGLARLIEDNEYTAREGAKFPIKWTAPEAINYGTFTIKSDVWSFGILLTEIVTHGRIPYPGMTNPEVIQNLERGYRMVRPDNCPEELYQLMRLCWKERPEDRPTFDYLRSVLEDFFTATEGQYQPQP

[4] = Toxicity in BALB/c mouse assessed as induction of necrosis in photoreceptor cells at 100 mg/kg, po administered for 14 days hematoxylin and eosin staining based assay; type: organism-based; details: in vivo, 336 h, time 14 day
Procedure, shortened: (§1)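 Female BALB/cAJcl mice (n = 3 or 5/group) dosed orally once daily for 14 days at 100 mg/kg; controls untreated. Body weight tracked. At necropsy after dosing, eyes fixed in 3% glutaraldehyde/2.5% formalin, paraffin-embedded, sectioned, stained with hematoxylin-eosin, and the retina examined histopathologically.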

[5] = target: Hepatocyte growth factor receptor (Homo sapiens) (UniProt P08581); assay: Inhibition of c-Met (unknown origin)
Hepatocyte growth factor receptor (Homo sapiens), sequence (P08581 whole entry): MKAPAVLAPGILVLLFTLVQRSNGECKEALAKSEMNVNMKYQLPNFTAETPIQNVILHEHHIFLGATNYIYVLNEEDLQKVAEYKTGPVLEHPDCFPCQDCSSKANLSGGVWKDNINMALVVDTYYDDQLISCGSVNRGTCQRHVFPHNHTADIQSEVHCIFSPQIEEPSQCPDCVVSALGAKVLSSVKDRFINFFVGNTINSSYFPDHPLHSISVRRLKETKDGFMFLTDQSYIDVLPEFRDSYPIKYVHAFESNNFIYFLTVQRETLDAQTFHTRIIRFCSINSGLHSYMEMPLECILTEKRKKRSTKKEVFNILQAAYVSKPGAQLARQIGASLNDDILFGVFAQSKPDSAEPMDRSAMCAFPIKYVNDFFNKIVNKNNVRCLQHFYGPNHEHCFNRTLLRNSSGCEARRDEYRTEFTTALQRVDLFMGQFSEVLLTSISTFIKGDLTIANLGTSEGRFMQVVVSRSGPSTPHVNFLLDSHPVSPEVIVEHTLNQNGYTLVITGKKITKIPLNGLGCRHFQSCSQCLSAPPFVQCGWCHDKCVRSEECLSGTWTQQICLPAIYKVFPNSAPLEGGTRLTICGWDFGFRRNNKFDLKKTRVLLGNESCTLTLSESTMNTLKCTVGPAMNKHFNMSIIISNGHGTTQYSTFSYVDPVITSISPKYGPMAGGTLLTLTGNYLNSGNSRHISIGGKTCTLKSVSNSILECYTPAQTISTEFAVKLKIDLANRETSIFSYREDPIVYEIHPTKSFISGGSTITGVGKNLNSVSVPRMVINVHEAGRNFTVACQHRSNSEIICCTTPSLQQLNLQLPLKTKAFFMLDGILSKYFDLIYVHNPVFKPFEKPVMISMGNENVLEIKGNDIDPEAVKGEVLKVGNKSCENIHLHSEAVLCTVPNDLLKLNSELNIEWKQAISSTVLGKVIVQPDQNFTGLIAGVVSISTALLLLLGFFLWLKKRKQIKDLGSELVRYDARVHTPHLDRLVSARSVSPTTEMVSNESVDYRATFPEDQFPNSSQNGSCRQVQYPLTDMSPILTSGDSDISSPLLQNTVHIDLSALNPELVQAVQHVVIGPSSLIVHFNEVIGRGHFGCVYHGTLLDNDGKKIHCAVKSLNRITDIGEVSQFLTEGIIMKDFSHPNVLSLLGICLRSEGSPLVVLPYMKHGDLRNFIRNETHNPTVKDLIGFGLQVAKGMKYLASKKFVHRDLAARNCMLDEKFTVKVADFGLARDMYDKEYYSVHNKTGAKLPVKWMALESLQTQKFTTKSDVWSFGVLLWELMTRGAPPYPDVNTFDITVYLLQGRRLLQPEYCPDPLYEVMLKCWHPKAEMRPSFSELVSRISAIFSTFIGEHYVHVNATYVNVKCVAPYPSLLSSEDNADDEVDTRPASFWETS

[6] = Toxicity in BALB/c mouse assessed as effect on body weight at 100 mg/kg, po administered for 14 days; type: organism-based; details: in vivo, 336 h, time 14 day; procedure, shortened: as §1
[7] = target: T1, Tyrosine-protein kinase receptor TYRO3 (Homo sapiens) (UniProt Q06418); assay: Inhibition of Tyro3 (unknown origin)
T1 sequence (whole entry): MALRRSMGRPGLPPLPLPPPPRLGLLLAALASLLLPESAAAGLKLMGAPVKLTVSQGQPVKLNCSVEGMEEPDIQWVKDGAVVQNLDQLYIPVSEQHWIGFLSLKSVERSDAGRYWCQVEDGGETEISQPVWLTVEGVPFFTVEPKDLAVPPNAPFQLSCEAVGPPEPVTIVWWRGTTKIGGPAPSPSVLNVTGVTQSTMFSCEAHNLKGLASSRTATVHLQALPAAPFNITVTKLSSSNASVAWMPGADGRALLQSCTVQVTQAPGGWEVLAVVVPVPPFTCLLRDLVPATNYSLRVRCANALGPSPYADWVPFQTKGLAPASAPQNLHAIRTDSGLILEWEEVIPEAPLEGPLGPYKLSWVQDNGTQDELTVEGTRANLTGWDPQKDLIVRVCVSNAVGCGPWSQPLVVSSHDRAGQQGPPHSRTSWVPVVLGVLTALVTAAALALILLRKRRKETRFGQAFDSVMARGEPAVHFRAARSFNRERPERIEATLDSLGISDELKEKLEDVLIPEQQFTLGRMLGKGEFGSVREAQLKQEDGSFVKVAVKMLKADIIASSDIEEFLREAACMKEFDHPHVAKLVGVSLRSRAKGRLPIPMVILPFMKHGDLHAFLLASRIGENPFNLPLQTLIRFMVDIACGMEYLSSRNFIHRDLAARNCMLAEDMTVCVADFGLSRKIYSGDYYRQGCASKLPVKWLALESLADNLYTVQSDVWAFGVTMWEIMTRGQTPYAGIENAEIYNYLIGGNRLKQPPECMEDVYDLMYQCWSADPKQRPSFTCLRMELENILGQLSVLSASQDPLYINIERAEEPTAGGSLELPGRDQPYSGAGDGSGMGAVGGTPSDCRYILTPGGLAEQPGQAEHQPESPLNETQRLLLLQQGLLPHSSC

[8] = Tmax in CAnN.Cg-Foxnlnu/Cr1Crlj mouse at 10 mg/kg, po measured upto 24 hrs by LC-MS/MS analysis; type: ADME, organism-based; details: in vivo
Procedure, shortened: (§2)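 Single oral dose in DMSO/Tween80/5% glucose (7:13:80, v/v/v) to female mice. Blood taken from retinal vein at 0.5, 1, 2, 8 and 24 h and spun to plasma. Plasma precipitated with 20 volumes acetonitrile/methanol (7:3) containing propranolol and niflumic acid internal standards, then analysed by LC-MS/MS. Cmax, tmax and AUC(0-24h) derived from mean plasma concentration.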

[9] = Tmax in CAnN.Cg-Foxnlnu/Cr1Crlj mouse at 100 mg/kg, po measured upto 24 hrs by LC-MS/MS analysis; type: ADME, organism-based; details: in vivo; procedure, shortened: as §2
[10] = Cmax in CAnN.Cg-Foxnlnu/Cr1Crlj mouse at 100 mg/kg, po measured upto 24 hrs by LC-MS/MS analysis; type: ADME, organism-based; parameters: route oral, dose 100 mg/kg, time <=24; details: in vivo; procedure, shortened: as §2
[11] = Cmax in CAnN.Cg-Foxnlnu/Cr1Crlj mouse at 30 mg/kg, po measured upto 24 hrs by LC-MS/MS analysis; type: ADME, organism-based; parameters: route oral, dose 30 mg/kg, time <=24; details: in vivo; procedure, shortened: as §2
[12] = AUC (0 to 24 hrs) in CAnN.Cg-Foxnlnu/Cr1Crlj mouse at 10 mg/kg, po measured upto 24 hrs by LC-MS/MS analysis; type: ADME, organism-based; parameters: route oral, dose 10 mg/kg, time <=24; details: in vivo; procedure, shortened: as §2
BaF3 = assay: Antitumor activity against mouse BaF3 cells expressing Axl xenografted in C3H mouse assessed as reduction in tumor growth at 1 to 10 mg/kg, po administered for 4 days and measured on day 4; details: dose 1-10 mg/kg, time 4.0 day
[13] = AUC (0 to 24 hrs) in CAnN.Cg-Foxnlnu/Cr1Crlj mouse at 30 mg/kg, po measured upto 24 hrs by LC-MS/MS analysis; type: ADME, organism-based; parameters: route oral, dose 30 mg/kg, time <=24; details: in vivo; procedure, shortened: as §2
[14] = AUC (0 to 24 hrs) in CAnN.Cg-Foxnlnu/Cr1Crlj mouse at 100 mg/kg, po measured upto 24 hrs by LC-MS/MS analysis; type: ADME, organism-based; parameters: route oral, dose 100 mg/kg, time <=24; details: in vivo; procedure, shortened: as §2
[15] = Tmax in CAnN.Cg-Foxnlnu/Cr1Crlj mouse at 30 mg/kg, po measured upto 24 hrs by LC-MS/MS analysis; type: ADME, organism-based; details: in vivo; procedure, shortened: as §2
[16] = Toxicity in C3H mouse xenografted with mouse BaF3 cells assessed as effect on body weight at 1 to 10 mg/kg, po administered for 4 days and measured on day 4; details: in vivo, 96 h
[17] = Cmax in CAnN.Cg-Foxnlnu/Cr1Crlj mouse at 10 mg/kg, po measured upto 24 hrs by LC-MS/MS analysis; type: ADME, organism-based; parameters: route oral, dose 10 mg/kg, time <=24; details: in vivo; procedure, shortened: as §2

solubility kinetic at 0.25 h [1] [µM] | remaining at 0.5 h [2] [%] | Compound | other results
6 (≈ 3.27 µg/mL) | 83 | CC(C)n1cc(C(=O)Nc2ccc(Oc3cc(NC(=O)C4CC4)ncn3)cc2)c(=O)n(-c2ccc(F)cc2)c1=O | –
76 (≈ 54.8 µg/mL) | 86 | CC(C)n1cc(C(=O)Nc2cc(F)c(Oc3ccnc(NC(=O)N4CCC(N5CCN(C)CC5)CC4)c3)cc2F)c(=O)n(-c2ccc(F)cc2)c1=O | inhibition [3]: Active; Activity [4]: Toxic; inhibition [5]: Active; Activity [6]: Non-Toxic; inhibition [7]: Active
89 (≈ 60.9 µg/mL) | 87 | CN1CCN(C2CCN(C(=O)Nc3cc(Oc4ccc(NC(=O)c5cn(C6CC6)c(=O)n(-c6ccc(F)cc6)c5=O)cc4)ncn3)CC2)CC1 | –
73 (≈ 45.5 µg/mL) | 75 | CN1CCC(CC(=O)Nc2cc(Oc3ccc(NC(=O)c4cc5c(n(-c6ccccc6)c4=O)CCCC5=O)c(F)c3)ccn2)CC1 | –
– | 0.3 | CC(C)n1cc(C(=O)Nc2ccc(Oc3cc(NC(=O)N4CC(N(C)C)C4)ncn3)cc2)c(=O)n(-c2ccc(F)cc2)c1=O | –
80 (≈ 56.9 µg/mL) | 82 | CN1CCN(C2CCN(C(=O)Nc3cc(Oc4ccc(NC(=O)c5cn(C6CCCC6)c(=O)n(-c6ccc(F)cc6)c5=O)cc4)ncn3)CC2)CC1 | –
90 (≈ 59.2 µg/mL) | 99 | CN1CCN(C2CCN(C(=O)Nc3cc(Oc4ccc(NC(=O)c5cn(C)c(=O)n(-c6ccc(F)cc6)c5=O)cc4)ncn3)CC2)CC1 | –
36 (≈ 20.1 µg/mL) | 79 | CC(C)n1cc(C(=O)Nc2ccc(Oc3cc(NC(=O)N4CCC4)ncn3)cc2)c(=O)n(-c2ccc(F)cc2)c1=O | –
43 (≈ 30.6 µg/mL) | 78 | CN1CCN(C2CCN(C(=O)Nc3cc(Oc4cc(F)c(NC(=O)c5cc6c(n(-c7ccccc7)c5=O)CCCC6=O)cc4F)ccn3)CC2)CC1 | –
50 (≈ 32.1 µg/mL) | 72 | CN1CCC(CC(=O)Nc2cc(Oc3cc(F)c(NC(=O)c4cc5c(n(-c6ccccc6)c4=O)CCCC5=O)cc3F)ccn2)CC1 | –
82 (≈ 51.7 µg/mL) | 78 | CN1CCC(CC(=O)Nc2cc(Oc3ccc(NC(=O)c4cn(C5CC5)c(=O)n(-c5ccc(F)cc5)c4=O)cc3F)ccn2)CC1 | –
89 (≈ 61 µg/mL) | 88 | CC(C)n1cc(C(=O)Nc2ccc(Oc3cc(NC(=O)N4CCC(N5CCN(C)CC5)CC4)ncn3)cc2)c(=O)n(-c2ccc(F)cc2)c1=O | inhibition [3]: inactive; Tmax [8]: 2 h; Tmax [9]: 2 h; Cmax [10]: 13500 ng/mL; Cmax [11]: 3790 ng/mL; Activity [4]: Non-Toxic; AUC(0-t) [12]: 7290 ng·h/mL; TGI (BaF3): Active; AUC(0-t) [13]: 18100 ng·h/mL; AUC(0-t) [14]: 72700 ng·h/mL; Tmax [15]: 2 h; inhibition [5]: inactive; Activity [16]: Non-Toxic; Cmax [17]: 1580 ng/mL; Activity [6]: Non-Toxic; inhibition [7]: inactive
32 (≈ 17.9 µg/mL) | 19 | CC(C)n1cc(C(=O)Nc2ccc(Oc3ccnc(NC(=O)CN(C)C)c3)cc2)c(=O)n(-c2ccc(F)cc2)c1=O | –
78 (≈ 49.3 µg/mL) | 76 | CC(C)n1cc(C(=O)Nc2ccc(Oc3ccnc(NC(=O)CC4CCN(C)CC4)c3)cc2F)c(=O)n(-c2ccc(F)cc2)c1=O | –
75 (≈ 46.8 µg/mL) | 71 | CN1CCC(CC(=O)Nc2cc(Oc3ccc(NC(=O)c4cc5c(n(-c6ccccc6)c4=O)CCCC5=O)cc3F)ccn2)CC1 | –
77 (≈ 46.6 µg/mL) | 77 | CN1CCC(CC(=O)Nc2cc(Oc3ccc(NC(=O)c4cc5c(n(-c6ccccc6)c4=O)CCCC5=O)cc3)ccn2)CC1 | –
70 (≈ 46.1 µg/mL) | 63 | CN1CCC(CC(=O)Nc2cc(Oc3ccc(NC(=O)c4cn(C5CCCC5)c(=O)n(-c5ccc(F)cc5)c4=O)cc3F)ccn2)CC1 | –
83 (≈ 47.8 µg/mL) | 92 | CC(C)n1cc(C(=O)Nc2ccc(Oc3cc(NC(=O)N4CC(O)C4)ncn3)cc2)c(=O)n(-c2ccc(F)cc2)c1=O | –
80 (≈ 49.2 µg/mL) | 81 | CC(C)n1cc(C(=O)Nc2ccc(Oc3ccnc(NC(=O)CC4CCN(C)CC4)c3)cc2)c(=O)n(-c2ccc(F)cc2)c1=O | –
80 (≈ 50.3 µg/mL) | 1.3 | CC(C)n1cc(C(=O)Nc2ccc(Oc3cc(NC(=O)N4CC(N5CCCC5)C4)ncn3)cc2)c(=O)n(-c2ccc(F)cc2)c1=O | –
1 (≈ 0.574 µg/mL) | 59 | CC(C)n1cc(C(=O)Nc2ccc(Oc3cc(NC(=O)N4CCCC4)ncn3)cc2)c(=O)n(-c2ccc(F)cc2)c1=O | –
